According to publication PMC7017397 (ACS Omega, 2020):

Legend:
Assay type in all cases: in vivo, C57BL/6J mice
[1] = Spinal cord pharmacokinetics after a single 1 mg/kg dose; settings: for Cmax / MRT last / Tmax / k el: C57BL/6J, mouse, 1 mg/kg; for spinal cord drug targeting efficiency: from zero-infinity predicted AUC values
How it was run: (§1)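 Anaesthetized (zolazepam/xylazine i.p.) male C57BL/6J mice, n = 4 per time point, were dosed 1 mg/kg by i.v., s.c., i.p. or gavage. At 2.5–90 min, after cardiac blood sampling, they were transcardially perfused with saline. Brain and spinal cord were homogenized in equal weight-volume water, spiked with internal standard, deproteinized 1:3 with cold acetonitrile and quantified by LC–MS/MS. Per-time-point means were fitted with a two-compartment model.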

[2] = Plasma pharmacokinetics after a single 1 mg/kg dose; settings: for AUC / MRT last / k el: C57BL/6J, mouse, 1 mg/kg
How it was run: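 Male C57BL/6J mice (10–12 weeks; n = 4 per time point) under i.p. zolazepam 50 mg/kg plus xylazine 12 mg/kg received 1 mg/kg in 5% dextrose (37 °C) by tail-vein i.v., s.c., i.p. or gavage. Terminal cardiac-puncture blood was taken into EDTA at 2.5–90 min. Plasma was spiked with internal standard, acetonitrile-deproteinized and measured by LC–MS/MS. Mean levels were fitted two-compartmentally, with AUC by linear trapezoidal rule.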

[3] = Brain pharmacokinetics after a single 1 mg/kg dose; settings: for Cmax / MRT last / Tmax / k el: C57BL/6J, mouse, 1 mg/kg; for brain drug targeting efficiency: from zero-infinity predicted AUC values
How it was run: as §1

[4] = spinal cord, i.p. 1 mg/kg single dose
[5] = spinal cord, i.v. 1 mg/kg single dose
[6] = spinal cord, p.o. 1 mg/kg single dose
[7] = spinal cord, s.c. 1 mg/kg single dose
[8] = brain, i.p. 1 mg/kg single dose
[9] = brain, i.v. 1 mg/kg single dose
[10] = brain, p.o. 1 mg/kg single dose
[11] = brain, s.c. 1 mg/kg single dose

Cmax ([1]; spinal cord, ip): 71.3 ng/g
MRT last ([1]; spinal cord, ip): 37.2 min
Tmax ([1]; spinal cord, ip): 11.9 min
k el ([1]; spinal cord, ip): 0.000242 s⁻¹
Cmax ([1]; spinal cord, iv): 130 ng/g
MRT last ([1]; spinal cord, iv): 41.4 min
k el ([1]; spinal cord, iv): 0.000111 s⁻¹
Cmax ([1]; spinal cord, po): 75.9 ng/g
MRT last ([1]; spinal cord, po): 40.8 min
Tmax ([1]; spinal cord, po): 14.9 min
k el ([1]; spinal cord, po): 0.000122 s⁻¹
Cmax ([1]; spinal cord, sc): 96.6 ng/g
MRT last ([1]; spinal cord, sc): 38.4 min
Tmax ([1]; spinal cord, sc): 23.1 min
k el ([1]; spinal cord, sc): 0.000519 s⁻¹
spinal cord drug targeting efficiency ([1]; i.p. 1 mg/kg): 0.63
spinal cord drug targeting efficiency ([1]; p.o. 1 mg/kg): 4.42
spinal cord drug targeting efficiency ([1]; s.c. 1 mg/kg): 0.77
Alpha (hybrid first-order rate constant, distribution phase) [1, 4]: 0.87 h⁻¹
Beta (hybrid first-order rate constant, elimination phase) [1, 4]: 0.19 h⁻¹
CLD2_F (apparent total clearance of the drug after administration) [1, 4]: 0.01 ng/(min ng/g)
CL_F (apparent total body clearance of the drug) [1, 4]: 5.15 ng/(min ng/g)
K01 (absorption rate constant) [1, 4]: 15.39 h⁻¹
K12 (distribution rate constant) [1, 4]: <0.01 h⁻¹
K21 (redistribution rate constant) [1, 4]: 0.19 h⁻¹
V1_F (apparent volume of central compartment) [1, 4]: 0.35 μg/(ng/g)
V2_F (apparent volume of peripheral compartment) [1, 4]: <0.01 μg/(ng/g)
Alpha (hybrid first-order rate constant, distribution phase) [1, 5]: 26.36 h⁻¹
Beta (hybrid first-order rate constant, elimination phase) [1, 5]: 0.27 h⁻¹
CLD2_F (apparent total clearance of the drug after administration) [1, 5]: 30.58 ng/(min ng/g)
CL_F (apparent total body clearance of the drug) [1, 5]: 1.52 ng/(min ng/g)
K12 (distribution rate constant) [1, 5]: 7.94 h⁻¹
K21 (redistribution rate constant) [1, 5]: 18.30 h⁻¹
V1_F (apparent volume of central compartment) [1, 5]: 0.23 μg/(ng/g)
V2_F (apparent volume of peripheral compartment) [1, 5]: 0.10 μg/(ng/g)
Vss (apparent volume of distribution at a steady state) [1, 5]: 0.33 μg/(ng/g)
Alpha (hybrid first-order rate constant, distribution phase) [1, 6]: 1.69 h⁻¹
Beta (hybrid first-order rate constant, elimination phase) [1, 6]: 0.26 h⁻¹
CLD2_F (apparent total clearance of the drug after administration) [1, 6]: 2.71 ng/(min ng/g)
CL_F (apparent total body clearance of the drug) [1, 6]: 2.33 ng/(min ng/g)
K01 (absorption rate constant) [1, 6]: 11.20 h⁻¹
K12 (distribution rate constant) [1, 6]: 0.51 h⁻¹
K21 (redistribution rate constant) [1, 6]: 1.00 h⁻¹
V1_F (apparent volume of central compartment) [1, 6]: 0.32 μg/(ng/g)
V2_F (apparent volume of peripheral compartment) [1, 6]: 0.16 μg/(ng/g)
Alpha (hybrid first-order rate constant, distribution phase) [1, 7]: 2.66 h⁻¹
Beta (hybrid first-order rate constant, elimination phase) [1, 7]: 0.22 h⁻¹
CLD2_F (apparent total clearance of the drug after administration) [1, 7]: 1.36 ng/(min ng/g)
CL_F (apparent total body clearance of the drug) [1, 7]: 3.68 ng/(min ng/g)
K01 (absorption rate constant) [1, 7]: 2.70 h⁻¹
K12 (distribution rate constant) [1, 7]: 0.69 h⁻¹
K21 (redistribution rate constant) [1, 7]: 0.32 h⁻¹
V1_F (apparent volume of central compartment) [1, 7]: 0.12 μg/(ng/g)
V2_F (apparent volume of peripheral compartment) [1, 7]: 0.26 μg/(ng/g)
AUC ([2]; ip): 1800 ng·h/mL
MRT last ([2]; ip): 27.4 min
k el ([2]; ip): 0.00114 s⁻¹
AUC ([2]; iv): 2510 ng·h/mL
MRT last ([2]; iv): 13.2 min
k el ([2]; iv): 0.00193 s⁻¹
AUC ([2]; po): 227 ng·h/mL
MRT last ([2]; po): 32.6 min
k el ([2]; po): 0.000711 s⁻¹
AUC ([2]; sc): 2240 ng·h/mL
MRT last ([2]; sc): 38.8 min
k el ([2]; sc): 0.000592 s⁻¹
Alpha (hybrid first-order rate constant, distribution phase) ([2]; i.p. 1 mg/kg single dose): 0.07 min⁻¹
Beta (hybrid first-order rate constant, elimination phase) ([2]; i.p. 1 mg/kg single dose): 0.03 min⁻¹
CLD2_F (apparent total clearance of the drug from plasma after administration) ([2]; i.p. 1 mg/kg single dose): <0.01 µL/min
CL_F (apparent total body clearance of the drug from plasma) ([2]; i.p. 1 mg/kg single dose): 0.16 µL/min
K01 (absorption rate constant) ([2]; i.p. 1 mg/kg single dose): 4.29 h⁻¹
K12 (distribution rate constant) ([2]; i.p. 1 mg/kg single dose): <0.001 h⁻¹
K21 (redistribution rate constant) ([2]; i.p. 1 mg/kg single dose): 2.00 h⁻¹
V1_F (apparent volume of central compartment) ([2]; i.p. 1 mg/kg single dose): <0.01 mL
V2_F (apparent volume of peripheral compartment) ([2]; i.p. 1 mg/kg single dose): <0.01 mL
Alpha (hybrid first-order rate constant, distribution phase) ([2]; i.v. 1 mg/kg single dose): 0.20 min⁻¹
Beta (hybrid first-order rate constant, elimination phase) ([2]; i.v. 1 mg/kg single dose): 0.05 min⁻¹
CLD2_F (apparent total clearance of the drug from plasma after administration) ([2]; i.v. 1 mg/kg single dose): 84.57 µL/min
CL_F (apparent total body clearance of the drug from plasma) ([2]; i.v. 1 mg/kg single dose): 199.16 µL/min
K12 (distribution rate constant) ([2]; i.v. 1 mg/kg single dose): 2.95 h⁻¹
K21 (redistribution rate constant) ([2]; i.v. 1 mg/kg single dose): 4.85 h⁻¹
V1_F (apparent volume of central compartment) ([2]; i.v. 1 mg/kg single dose): 1.72 mL
V2_F (apparent volume of peripheral compartment) ([2]; i.v. 1 mg/kg single dose): 1.05 mL
Alpha (hybrid first-order rate constant, distribution phase) ([2]; p.o. 1 mg/kg single dose): 0.04 min⁻¹
Beta (hybrid first-order rate constant, elimination phase) ([2]; p.o. 1 mg/kg single dose): 0.04 min⁻¹
CLD2_F (apparent total clearance of the drug from plasma after administration) ([2]; p.o. 1 mg/kg single dose): <0.01 µL/min
CL_F (apparent total body clearance of the drug from plasma) ([2]; p.o. 1 mg/kg single dose): 2.01 µL/min
K01 (absorption rate constant) ([2]; p.o. 1 mg/kg single dose): 2.92 h⁻¹
K12 (distribution rate constant) ([2]; p.o. 1 mg/kg single dose): <0.001 h⁻¹
K21 (redistribution rate constant) ([2]; p.o. 1 mg/kg single dose): 2.58 h⁻¹
V1_F (apparent volume of central compartment) ([2]; p.o. 1 mg/kg single dose): 0.05 mL
V2_F (apparent volume of peripheral compartment) ([2]; p.o. 1 mg/kg single dose): <0.01 mL
Alpha (hybrid first-order rate constant, distribution phase) ([2]; s.c. 1 mg/kg single dose): 0.04 min⁻¹
Beta (hybrid first-order rate constant, elimination phase) ([2]; s.c. 1 mg/kg single dose): 0.04 min⁻¹
CLD2_F (apparent total clearance of the drug from plasma after administration) ([2]; s.c. 1 mg/kg single dose): <0.01 µL/min
CL_F (apparent total body clearance of the drug from plasma) ([2]; s.c. 1 mg/kg single dose): 0.11 µL/min
K01 (absorption rate constant) ([2]; s.c. 1 mg/kg single dose): 2.28 h⁻¹
K12 (distribution rate constant) ([2]; s.c. 1 mg/kg single dose): <0.001 h⁻¹
K21 (redistribution rate constant) ([2]; s.c. 1 mg/kg single dose): 2.14 h⁻¹
V1_F (apparent volume of central compartment) ([2]; s.c. 1 mg/kg single dose): <0.01 mL
V2_F (apparent volume of peripheral compartment) ([2]; s.c. 1 mg/kg single dose): <0.01 mL
Cmax ([3]; brain, ip): 48.1 ng/g
MRT last ([3]; brain, ip): 40.8 min
Tmax ([3]; brain, ip): 10.4 min
k el ([3]; brain, ip): 0.0002 s⁻¹
Cmax ([3]; brain, iv): 74.1 ng/g
MRT last ([3]; brain, iv): 42 min
k el ([3]; brain, iv): 0.0001 s⁻¹
Cmax ([3]; brain, po): 77 ng/g
MRT last ([3]; brain, po): 40.8 min
Tmax ([3]; brain, po): 14.9 min
k el ([3]; brain, po): 0.000122 s⁻¹
Cmax ([3]; brain, sc): 120 ng/g
MRT last ([3]; brain, sc): 42 min
Tmax ([3]; brain, sc): 19.9 min
k el ([3]; brain, sc): 0.000189 s⁻¹
Alpha (hybrid first-order rate constant, distribution phase) [3, 8]: 9.22 h⁻¹
Beta (hybrid first-order rate constant, elimination phase) [3, 8]: 0.30 h⁻¹
CLD2_F (apparent total clearance of the drug after administration) [3, 8]: 25.61 ng/(min ng/g)
CL_F (apparent total body clearance of the drug) [3, 8]: 3.77 ng/(min ng/g)
K01 (absorption rate constant) [3, 8]: 9.06 h⁻¹
K12 (distribution rate constant) [3, 8]: 4.92 h⁻¹
K21 (redistribution rate constant) [3, 8]: 3.87 h⁻¹
V1_F (apparent volume of central compartment) [3, 8]: 0.31 μg/(ng/g)
V2_F (apparent volume of peripheral compartment) [3, 8]: 0.40 μg/(ng/g)
Alpha (hybrid first-order rate constant, distribution phase) [3, 9]: 35.52 h⁻¹
Beta (hybrid first-order rate constant, elimination phase) [3, 9]: 0.20 h⁻¹
CLD2_F (apparent total clearance of the drug after administration) [3, 9]: 107.59 ng/(min ng/g)
CL_F (apparent total body clearance of the drug) [3, 9]: 2.43 ng/(min ng/g)
K12 (distribution rate constant) [3, 9]: 15.95 h⁻¹
K21 (redistribution rate constant) [3, 9]: 19.41 h⁻¹
V1_F (apparent volume of central compartment) [3, 9]: 0.40 μg/(ng/g)
V2_F (apparent volume of peripheral compartment) [3, 9]: 0.33 μg/(ng/g)
Vss (apparent volume of distribution at a steady state) [3, 9]: 0.74 μg/(ng/g)
Alpha (hybrid first-order rate constant, distribution phase) [3, 10]: 1.68 h⁻¹
Beta (hybrid first-order rate constant, elimination phase) [3, 10]: 0.26 h⁻¹
CLD2_F (apparent total clearance of the drug after administration) [3, 10]: 2.68 ng/(min ng/g)
CL_F (apparent total body clearance of the drug) [3, 10]: 2.28 ng/(min ng/g)
K01 (absorption rate constant) [3, 10]: 11.20 h⁻¹
K12 (distribution rate constant) [3, 10]: 0.51 h⁻¹
K21 (redistribution rate constant) [3, 10]: 0.99 h⁻¹
V1_F (apparent volume of central compartment) [3, 10]: 0.31 μg/(ng/g)
V2_F (apparent volume of peripheral compartment) [3, 10]: 0.16 μg/(ng/g)
Alpha (hybrid first-order rate constant, distribution phase) [3, 11]: 3.48 h⁻¹
Beta (hybrid first-order rate constant, elimination phase) [3, 11]: 0.41 h⁻¹
CLD2_F (apparent total clearance of the drug after administration) [3, 11]: 2.91 ng/(min ng/g)
CL_F (apparent total body clearance of the drug) [3, 11]: 1.75 ng/(min ng/g)
K01 (absorption rate constant) [3, 11]: 5.81 h⁻¹
K12 (distribution rate constant) [3, 11]: 1.13 h⁻¹
K21 (redistribution rate constant) [3, 11]: 2.07 h⁻¹
V1_F (apparent volume of central compartment) [3, 11]: 0.15 μg/(ng/g)
V2_F (apparent volume of peripheral compartment) [3, 11]: 0.08 μg/(ng/g)
brain drug targeting efficiency ([3]; i.p. 1 mg/kg): 0.71
brain drug targeting efficiency ([3]; p.o. 1 mg/kg): 8.21
brain drug targeting efficiency ([3]; s.c. 1 mg/kg): 1.37
SMILES: CC(=O)N[C@@H](Cc1ccccc1)C(=O)N[C@H]1CCCNC(=O)[C@H](CCCNC(=N)N)NC(=O)[C@H](Cc2c[nH]c3ccccc23)NC(=O)[C@@H](CC2CCCCC2)NC(=O)[C@@H]2CCCN2C1=O [PMX53, Ac-Phe-[Orn-Pro-dCha-Trp-Arg]]
